Consider twelve compounds from ChEMBL document CHEMBL1156229, “Pharmacophore development and application toward the identification of novel, small-molecule autotaxin inhibitors” (J Med Chem, 2010).

Active and inactive are the calls of the source. The rule behind the calls is not given here.

For experiment [1], the target named is T1, Autotaxin (Homo sapiens, UniProt Q13822). The experiment in a line: Inhibition of human recombinant C-terminal FLAG-tagged autotaxin expressed in baculovirus-infected Sf9 cells assessed as FS-3 hydrolysis at 0.003 uM; values are per cent of control.
In experiment [2] the target is T1, Autotaxin. The experiment in a line: Inhibition of human recombinant C-terminal FLAG-tagged autotaxin expressed in baculovirus-infected Sf9 cells assessed as FS-3 hydrolysis at 3 uM; values are per cent of control.
In experiment [3] the target is T2, Glycerophosphocholine cholinephosphodiesterase ENPP6 (Homo sapiens) (UniProt Q6UWR7).
T2 sequence (whole entry): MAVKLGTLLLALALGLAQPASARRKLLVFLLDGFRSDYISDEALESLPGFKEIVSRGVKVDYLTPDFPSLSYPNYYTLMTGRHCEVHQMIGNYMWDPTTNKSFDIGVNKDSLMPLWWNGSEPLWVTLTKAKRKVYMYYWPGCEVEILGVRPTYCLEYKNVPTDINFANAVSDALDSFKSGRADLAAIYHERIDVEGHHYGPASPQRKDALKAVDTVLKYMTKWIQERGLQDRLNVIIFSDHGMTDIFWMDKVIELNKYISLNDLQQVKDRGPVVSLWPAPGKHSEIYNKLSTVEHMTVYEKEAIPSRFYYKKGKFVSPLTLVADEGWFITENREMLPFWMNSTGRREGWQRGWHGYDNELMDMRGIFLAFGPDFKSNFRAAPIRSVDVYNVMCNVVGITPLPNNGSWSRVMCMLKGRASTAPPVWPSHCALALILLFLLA
The experiment is described as follows: Inhibition of human recombinant C-terminal FLAG-tagged NPP6 expressed in baculovirus-infected Sf9 cells assessed as pNPPC hydrolysis at 10 uM relative to control. In outline: (§1)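 Purified Sf9-expressed FLAG-tagged enzyme 8.3 nM with inhibitor 10 μM final. NPP6: pNPPC 10 μM in 100 mM Tris-HCl, 500 mM NaCl, 0.05% Triton X-100, pH 9. NPP7: pNPPC 500 μM in 50 mM Tris HCl, 150 mM NaCl, 10 mM sodium taurocholate, pH 8. 37 °C, A405 every 2 min; percent activity vs vehicle at 1 h after no-enzyme subtraction; three wells.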

Experiment [4] has as its target T1, Autotaxin. The experiment in a line: Inhibition of human recombinant C-terminal FLAG-tagged autotaxin expressed in baculovirus-infected Sf9 cells assessed as FS-3 hydrolysis at 0.03 uM; values are per cent of control.
Experiment [5] addresses T1, Autotaxin. The experiment is described as follows: Inhibition of human recombinant C-terminal FLAG-tagged autotaxin expressed in baculovirus-infected Sf9 cells assessed as FS-3 hydrolysis at 10 uM relative to control. The essentials: (§2)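 Single-dose screen: inhibitor 10 μM final, purified recombinant human ATX 8.3 nM, FS-3 1 μM, fatty acid free BSA 30 μM in Tris pH 8 buffer (1 mM MgCl2, 1 mM CaCl2, 3 mM KCl, 140 mM NaCl), 37 °C. Fluorescence (ex 485/em 538) read every 2 min; percent activity vs vehicle after no-ATX subtraction at 1 h; mean ± SD of three wells.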

In experiment [6] the target is T1, Autotaxin. The experiment is described as follows: Noncompetitive inhibition of human recombinant C-terminal FLAG-tagged autotaxin expressed in baculovirus-infected Sf9 cells assessed as FS-3 hydrolysis by Michaelis-Menten method.
The target of experiment [7] is T1, Autotaxin. The experiment in a line: Inhibition of human recombinant C-terminal FLAG-tagged autotaxin expressed in baculovirus-infected Sf9 cells assessed as FS-3 hydrolysis. The essentials: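 Dose response: final inhibitor 30, 10, 3, 1, 0.3, 0.1, 0.03 μM, plus 0.01 and 0.003 μM for some compounds; purified human ATX 8.3 nM, 1 μM FS-3, 30 μM fatty acid free BSA, Tris pH 8 buffer, 37 °C. Fluorescence ex 485/em 538 every 2 min; percent activity vs vehicle at 1 h after no-ATX background subtraction; mean of three wells.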

Experiment [8] concerns the target T1, Autotaxin. The experiment is described as follows: Inhibition of human recombinant C-terminal FLAG-tagged autotaxin expressed in baculovirus-infected Sf9 cells assessed as FS-3 hydrolysis at 30 uM; values are per cent of control.
The target of experiment [9] is T3, Ectonucleotide pyrophosphatase/phosphodiesterase family member 7 (Homo sapiens) (UniProt Q6UWV6).
T3 sequence (whole entry): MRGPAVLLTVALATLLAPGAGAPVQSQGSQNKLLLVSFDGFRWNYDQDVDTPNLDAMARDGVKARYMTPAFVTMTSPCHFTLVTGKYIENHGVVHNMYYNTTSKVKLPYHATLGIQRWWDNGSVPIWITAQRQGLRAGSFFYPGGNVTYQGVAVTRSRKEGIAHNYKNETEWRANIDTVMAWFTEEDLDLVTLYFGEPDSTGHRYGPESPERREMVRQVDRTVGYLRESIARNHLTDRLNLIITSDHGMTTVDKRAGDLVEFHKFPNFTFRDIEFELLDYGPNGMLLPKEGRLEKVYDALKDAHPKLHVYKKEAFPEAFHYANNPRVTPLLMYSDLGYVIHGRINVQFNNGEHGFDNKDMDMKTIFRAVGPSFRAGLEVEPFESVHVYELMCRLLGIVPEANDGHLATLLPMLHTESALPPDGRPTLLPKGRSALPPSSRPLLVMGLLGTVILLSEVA
The experiment is described as follows: Inhibition of human recombinant C-terminal FLAG-tagged NPP7 expressed in baculovirus-infected Sf9 cells assessed as pNPPC hydrolysis at 10 uM relative to control. The essentials: as §1

For experiment [10], the target named is T1, Autotaxin. The experiment in a line: Inhibition of human recombinant C-terminal FLAG-tagged autotaxin expressed in baculovirus-infected Sf9 cells assessed as FS-3 hydrolysis at 1 uM; values are per cent of control.
The target in experiment [11] is T1, Autotaxin. The experiment is described as follows: Inhibition of human recombinant C-terminal FLAG-tagged autotaxin expressed in baculovirus-infected Sf9 cells assessed as FS-3 hydrolysis at 0.1 uM; values are per cent of control.
Experiment [12] concerns the target T1, Autotaxin. The experiment in a line: Inhibition of human recombinant C-terminal FLAG-tagged autotaxin expressed in baculovirus-infected Sf9 cells assessed as FS-3 hydrolysis at 0.3 uM; values are per cent of control.
The target of experiment [13] is T1, Autotaxin. The experiment in a line: Inhibition of human recombinant C-terminal FLAG-tagged autotaxin expressed in baculovirus-infected Sf9 cells assessed as FS-3 hydrolysis at 10 uM; values are per cent of control.
The target of experiment [14] is T1, Autotaxin. The experiment in a line: Inhibition of human recombinant C-terminal FLAG-tagged autotaxin expressed in baculovirus-infected Sf9 cells assessed as FS-3 hydrolysis at 0.01 uM; values are per cent of control.
Experiment [15] deals with T1, Autotaxin. The experiment is described as follows: Inhibition of human recombinant C-terminal FLAG-tagged autotaxin expressed in baculovirus-infected Sf9 cells using lysophosphatidylcholine as substrate assessed as choline release by Amplex red reagent assay. In outline: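 LPC 16:0 100 μM with purified human ATX 8.3 nM and inhibitor 10 μM final, 30 μM fatty acid free BSA, 50 mM Tris/5 mM CaCl2 pH 7.4, 37 °C. Choline detected by choline oxidase 0.1 U/mL, HRP 1 U/mL, Amplex Red 10 μM; fluorescence ex 560/em 590 every 2 min, percent of vehicle at 1 h after no-ATX subtraction; mean ± SD of three wells.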

Experiment [16] addresses T1, Autotaxin. The experiment is described as follows: Inhibition of autotaxin at 10 uM. In outline:
as §2

Experiment [17] concerns the target T1, Autotaxin. The experiment is described as follows: Competitive inhibition of human recombinant C-terminal FLAG-tagged autotaxin expressed in baculovirus-infected Sf9 cells assessed as FS-3 hydrolysis by Michaelis-Menten method.

With `Nc1c(/N=N/c2ccc(-c3ccc(/N=N/c4cc(S(=O)(=O)O)c5ccccc5c4N)cc3)cc2)cc(S(=O)(=O)O)c2ccccc12` [CONGO RED], the residual activity on Autotaxin [1] stood at 99.9%; at Autotaxin [2], 36.7%; at Autotaxin [4], 94.6%; at Autotaxin [8] it was 5.29%; on Autotaxin [10] it was 54.9%; at Autotaxin [11], 91.2%. Further, the residual activity on Autotaxin [12] was found to be 77.3%; on Autotaxin [13], 14.6%; at Autotaxin [14] it was 99.8%. Further, the inhibition in experiment [3] was -3%; at Autotaxin [5], 82%; in experiment [9], 2%. On Autotaxin [6], the inhibitory constant (Ki) is 1890 nM. Besides, at Autotaxin [7], the IC50 came out at 1310 nM.
Take `Nc1ccc(C(=O)Nc2ccc(C(=O)Nc3ccc4c(O)cc(S(=O)(=O)O)cc4c3)cc2)cc1`: the inhibition at Autotaxin [5] worked out at 40%. In addition, the inhibition result at Autotaxin [15] is “Active”.
On to `O=C(Nc1ccc(C(=O)Nc2cc(S(=O)(=O)O)cc3cccc(S(=O)(=O)O)c23)cc1)Nc1ccc(C(=O)Nc2cc(S(=O)(=O)O)cc3cccc(S(=O)(=O)O)c23)cc1`, for which the inhibition at Autotaxin [5] was -5%. Also, the inhibition result on Autotaxin [15] was “Active”.
As to `CC1=NN(c2ccc(/C=C/c3ccc(NC(=O)Nc4ccc(/C=C/c5ccc(N6N=C(C)C(/N=N/c7ccccc7C(=O)O)C6=O)cc5S(=O)(=O)O)c(S(=O)(=O)O)c4)cc3S(=O)(=O)O)c(S(=O)(=O)O)c2)C(=O)C1/N=N/c1ccccc1C(=O)O` (configuration not stated), on Autotaxin [5], the inhibition came to 13%. Also, the inhibition result at Autotaxin [15] was “Active”.
As for `CCn1cc(C(=O)O)c(=O)c2cnc(N3CCN(C(=S)Nc4cc(Cl)cc(Cl)c4)CC3)nc21`, the inhibition against Autotaxin [16] was found to be 100%.
Regarding `Cc1cc(-c2ccc(/N=N/c3ccc4c(S(=O)(=O)O)cc(S(=O)(=O)O)c(N)c4c3O)c(C)c2)ccc1/N=N/c1ccc2c(S(=O)(=O)O)cc(S(=O)(=O)O)c(N)c2c1O` [EVANS BLUE], the residual activity on Autotaxin [1] was determined as 95.8%; at Autotaxin [2] it was 35.8%; on Autotaxin [4] it was 89.6%; at Autotaxin [8] it was 13.3%; on Autotaxin [10], 47.9%; at Autotaxin [11], 82.3%. Moreover, the residual activity on Autotaxin [12] stood at 60.9%; on Autotaxin [13] it was 26.2%; at Autotaxin [14], 96%. Also, the figures for the inhibition (in experiment [3]; on Autotaxin [5]; in experiment [9]) were -2%, 64% and -2%, respectively. The IC50 on Autotaxin [7] came to 922 nM. The Ki at Autotaxin [17] was 824 nM.
For `O=[As](O)(O)c1ccc(Cc2ccc([As](=O)(O)O)cc2)cc1`, the inhibition on Autotaxin [16] was found to be 98%.
`O=S(=O)(O)c1cc(O)c2ccc(Nc3ccc4c(O)cc(S(=O)(=O)O)cc4c3)cc2c1`: the inhibition at Autotaxin [5] came to 11%. Further, on Autotaxin [15], the inhibition entry is “Active”.
For the compound `Cc1ccc(/N=N/c2c(S(=O)(=O)O)cc3cc(NC(=O)Nc4ccc5c(O)c(/N=N/c6ccc7cc(S(=O)(=O)O)ccc7c6)c(S(=O)(=O)O)cc5c4)ccc3c2O)c(C)c1`, the inhibition on Autotaxin [5] turned out to be 67%. Besides, the half-inhibitory concentration (IC50) at Autotaxin [7] is 18600 nM.
Turning to `COc1cc(-c2ccc(/N=N/c3c(S(=O)(=O)O)cc4cc(S(=O)(=O)O)cc(N)c4c3O)c(OC)c2)ccc1/N=N/c1c(S(=O)(=O)O)cc2cc(S(=O)(=O)O)cc(N)c2c1O`, the residual activity on Autotaxin [1] was found to be 97.5%; at Autotaxin [2], 14.1%; at Autotaxin [4] it was 86.2%; at Autotaxin [8] it was 2.68%; on Autotaxin [10] it was 26%; at Autotaxin [11], 72%. For the same compound, the residual activity is 52.9% at Autotaxin [12], 6% at Autotaxin [13] and 93.9% on Autotaxin [14]. For the same compound, the inhibition in experiment [3] was -3%; on Autotaxin [5], 93%; in experiment [9], -1%. For the same compound, at Autotaxin [7], the IC50 is 372 nM. Further, the Ki at Autotaxin [17] stood at 271 nM.
Regarding `COc1cc(/N=N/c2ccc3cc(S(=O)(=O)O)cc(S(=O)(=O)O)c3c2)ccc1/N=N/c1ccc(NC(=O)c2ccc(NC(=O)c3ccccc3)cc2)cc1C`, the inhibition at Autotaxin [5] turned out to be 77%. The half-inhibitory concentration (IC50) at Autotaxin [7] was 1700 nM.
Turning to `COc1c(C=O)c(O)cc2c1C(=O)c1ccccc1C2=O`, the inhibition on Autotaxin [16] was 70%.
